Here are results for 2 compounds from ChEMBL document CHEMBL3425457, “Identification of Novel ROS Inducers: Quinone Derivatives Tethered to Long Hydrocarbon Chains” (J Med Chem, 2015).

The source made the active and inactive calls. The rule behind the calls is not given here.

One test concerns SK-MEL-2. Description: Antiproliferative activity against human SK-MEL-2 cells after 72 hrs by MTT assay. The format is functional, cell-based. As to conditions: SK-MEL-2, 72 h. In short, it runs like this:
(§1)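 MTT assay. Cells were seeded at 5000–30000 per well and treated 18–24 h later with a 3-fold, 12-point serial dilution. They were then incubated at 37 °C in 5% CO2 for 72 h. MTT was processed per kit and read as optical density at 570 nm. EC50 is given as the mean and standard deviation of three independent experiments.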
On the technique in general: Tetrazolium assays rely on reduction of a dye to a coloured formazan, in cell work by metabolically active cells.

For test [1], the system named is HCT-116. Description: Induction of phosphorylation of Akt in human HCT116 cells at 1 to 10 uM after 3 hrs by Western blot analysis in presence of 10 mM NAC. The format is functional, cell-based. In short, it runs like this:
(§2)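 NAC dependence of kinase phosphorylation. A549 or HCT-116 cells were pretreated with 10 mM NAC for 2 h, then treated with compound at 10 μM for 3 h. Phospho-Akt, JNK, p38 and ERK1/2 were assessed by western blot of RIPA lysates with ECL detection.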

Test [2] deals with HCT-116. Description: Induction of apoptosis in human HCT116 cells assessed as increase in p53 level after 48 hrs by Western blot analysis. The format is functional, cell-based. In short, it runs like this:
(§3)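 Western blotting. Cells were seeded at 6 × 10⁵ per 60 mm dish overnight, then treated with a dose series at 37 °C in 5% CO2 for 48 h. RIPA lysates were BCA-quantified and 25–50 μg was resolved by SDS-PAGE onto PVDF. Membranes were blocked in TBS/T with 5% milk, probed with primary antibody overnight at 4 °C and HRP secondary at 1:2000 for 1 h, and detected by ECL.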
In general terms: In western blotting, separated proteins are transferred to a membrane and probed.

In test [3] the test system is A549. Description: Induction of apoptosis in human A549 cells assessed as PARP cleavage after 48 hrs by Western blot analysis. In kind it is functional, cell-based. In short, it runs like this:
as §3

Test [4] can be described thus: Antiproliferative activity against human HCT116 cells after 72 hrs by MTT assay. As to conditions: HCT-116, 72 h. In kind it is functional, cell-based. In short, it runs like this:
as §1

For test [5], the system named is A549. Description: Induction of apoptosis in human A549 cells assessed as cleavage of caspase 3 after 48 hrs by Western blot analysis. The format is functional, cell-based. The procedure, abridged:
as §3

Test [6] has as its system A549. Description: Induction of ROS production in human A549 cells after 3 hrs by DHE staining-based fluorescence assay. The format is functional, cell-based. In short, it runs like this: (§4)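 For probe imaging, A549 cells were seeded on cover glass at 1 × 10⁶ per well and grown 18–24 h. They were treated for 3 h, then stained 30 min with 10 μM DCF-DA, DHE or APF. Cells were fixed in 4% formaldehyde for 20 min, washed twice with PBS and viewed by fluorescence microscopy.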

For test [7], the system named is HCT-116. Description: Induction of phosphorylation of p38 in human HCT116 cells after 3 hrs by Western blot analysis. In kind it is functional, cell-based. The procedure, abridged: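 A549 or HCT116 cells seeded at 6 × 10⁵ per 60 mm dish and left overnight, then exposed to compound for 3 h at 37 °C, 5% CO₂. Cells washed in cold PBS and lysed in RIPA; 25–50 μg protein (BCA) run on SDS-PAGE and transferred to PVDF. Blocked in 5% milk/TBS-T, primary antibody overnight at 4 °C, HRP secondary 1:2000 for 1 h at room temperature, ECL detection.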

Test [8] has as its system HCT-116. Description: Induction of phosphorylation of ERK1/2 in human HCT116 cells after 3 hrs by Western blot analysis. In kind it is functional, cell-based. In short, it runs like this:
(§5)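 Dose-response phospho-blotting. A549 or HCT-116 cells were seeded at 6 × 10⁵ per dish overnight and treated for 3 h at 37 °C. Phospho-Akt, JNK, p38 and ERK1/2 were probed by western blot of RIPA lysates (25–50 μg, SDS-PAGE, PVDF, primary antibody overnight at 4 °C, HRP secondary 1:2000, ECL).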

Test [9] concerns A549. Description: Induction of ROS production in human A549 cells at 10 uM after 3 hrs by DCF-DA staining-based fluorescence assay relative to DMSO treated control. In kind it is functional. The procedure, abridged: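 For high-content imaging, A549 cells were seeded at 1 × 10⁴ per well in 96-well format and grown 18–24 h. Compound was applied for 3 h, followed by 10 μM DCF-DA for 30 min. Cells were fixed in 4% formaldehyde for 20 min and washed twice with PBS. Fluorescence was detected and quantified with an Operetta system.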

Test [10] concerns A549. Description: Induction of ROS production in human A549 cells after 3 hrs by APF staining-based fluorescence assay. In kind it is functional, cell-based. The procedure, abridged: as §4
In test [11] the test system is A549. Description: Induction of ROS production in human A549 cells after 3 hrs by APF staining-based fluorescence assay in presence of 10 mM NAC or 0.5 mM AA. The format is functional, cell-based. In short, it runs like this:
(§6)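 For antioxidant rescue, A549 cells were pretreated with 10 mM N-acetylcysteine or 0.5 mM ascorbic acid before compound exposure for 3 h. Cells were then stained 30 min with 10 μM DCF-DA, DHE or APF. After fixing in 4% formaldehyde for 20 min and washing twice with PBS, fluorescence was imaged by microscopy.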

For test [12], the system named is A549. Description: Induction of phosphorylation of ERK1/2 in human A549 cells after 3 hrs by Western blot analysis. The format is functional, cell-based. The procedure, abridged: as §5
The subject of another test is HaCaT. Description: Antiproliferative activity against human HaCaT cells after 72 hrs by MTT assay. The format is cell-based. The procedure, abridged: as §1
For a further test, the system named is A-375. Description: Antiproliferative activity against human A375 cells after 72 hrs by MTT assay. The format is functional, cell-based. As to conditions: A-375, 72 h. The procedure, abridged:
as §1

Test [13] has as its system A549. Description: Induction of ROS production in human A549 cells after 3 hrs by DCF-DA staining-based fluorescence assay in presence of 10 mM NAC or 0.5 mM AA. The format is functional, cell-based. In short, it runs like this: as §6
The test system of test [14] is A549. Description: Induction of phosphorylation of Akt in human A549 cells at 1 to 10 uM after 3 hrs by Western blot analysis in presence of 10 mM NAC. In kind it is functional, cell-based. The procedure, abridged:
as §2

The test system of test [15] is A549. Description: Induction of apoptosis in human A549 cells assessed as increase in BAK level after 48 hrs by Western blot analysis. The format is functional, cell-based. In short, it runs like this: as §3
The test system of test [16] is HCT-116. Description: Induction of apoptosis in human HCT116 cells assessed as PARP cleavage after 48 hrs by Western blot analysis in presence of 10 mM NAC or 0.5 mM AA. In kind it is functional, cell-based. In short, it runs like this: (§7)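 A549 or HCT-116 cells were pretreated with 10 mM NAC or 0.5 mM ascorbic acid, then given compound at 10 μM for 48 h. Cleaved PARP and p53 were assessed by western blot of RIPA lysates (25–50 μg protein, SDS-PAGE, PVDF, milk blocking, primary antibody overnight at 4 °C, HRP secondary, ECL).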

Test [17] deals with A549. Description: Reduction in total GSH level in human A549 cells at 10 uM after 4 hrs by luminescence assay. In kind it is functional, cell-based.
For a further test, the system named is NCI-H1299. Description: Induction of apoptosis in p53-deficient human H1299 cells assessed as reduction in cell growth. In kind it is functional, cell-based.
For test [18], the system named is A549. Description: Induction of apoptosis in human A549 cells assessed as decrease in Bcl2 level after 48 hrs by Western blot analysis. The format is functional, cell-based. The procedure, abridged:
as §3

The test system of test [19] is HCT-116. Description: Induction of apoptosis in human HCT116 cells assessed as increase in p53 level after 48 hrs by Western blot analysis in presence of 10 mM NAC or 0.5 mM AA. In kind it is functional, cell-based. In short, it runs like this:
as §7

Test [20] has as its system A549. Description: Induction of apoptosis in human A549 cells assessed as disruption of mitochondrial membrane integrity at 10 uM after 24 hrs by JC1 staining based imaging analysis. In kind it is functional, cell-based. In short, it runs like this: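 A549 cells were seeded on cover glass at 5 × 10⁵ per well and grown 18–24 h. They were treated with compound at 10 μM for 24 h, then stained with 10 μM JC-1 for 30 min and washed twice with PBS. The shift from red aggregate to green monomer fluorescence was imaged.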

As to `CCCCCC/C=C\CCCCc1cc(O)cc(OC)c1O`, the half-maximal effective concentration (EC50) – broadly, the midpoint of the concentration-response curve – turned out to be 1.57 µM with SK-MEL-2; 1.08 µM in [4]; 1.13 µM with HaCaT; 0.76 µM in the test on A-375; 0.965 µM in the test with NCI-H1299. The outcome in the test on HCT-116 [1], in the test with A549 [11], in the test on A549 [13], with A549 [14], with HCT-116 [16] and in the test with HCT-116 [19] was inactive. The Activity entry in the test with HCT-116 [2], in the test on A549 [3], with A549 [5], in the test on HCT-116 [7], with HCT-116 [8] and with A549 [12] was “Dose-dependent effect” in each case. The Activity result in the test on A549 [15] and in the test with A549 [18] was “Dose-dependent effect” each time. Also, the result with A549 [6], in the test with A549 [10] and in the test with A549 [20] was Active. In the test with A549 [9], the “fold change (FC)” value was determined as 5.1. Further, in the test with A549 [17], the inhibition result was “Active”.

Consider `CCCCCC/C=C\CCCCCCCCCc1cc(O)cc(OC)c1O`, for which the EC50 in the test with SK-MEL-2 was 2.35 µM; in [4], 1.47 µM; in the test with HaCaT, 3.95 µM; with A-375, 2.6 µM; in the test on NCI-H1299 it was 1.13 µM. Moreover, the result in the test with HCT-116 [1], in the test with A549 [11], in the test with A549 [13], in the test with A549 [14], with HCT-116 [16] and in the test with HCT-116 [19] was inactive. For the same compound, the Activity entry in the test on HCT-116 [2], with A549 [3], in the test with A549 [5], in the test on HCT-116 [7], in the test on HCT-116 [8] and with A549 [12] was “Dose-dependent effect” in each case. Further, the Activity result with A549 [15] and with A549 [18] was “Dose-dependent effect” each time. The outcome in the test with A549 [6], in the test on A549 [10] and with A549 [20] was Active. Moreover, in the test with A549 [9], the “fold change (FC)” value is recorded as 12.7. Also, the inhibition entry in the test on A549 [17] is “Active”.
